This excerpt belongs to a sample that is enriched for hits.
Redox H2O2 prof – compounds producing H2O2 with reducing agent – biochemical, NIH compound library profiling, artefact control for MLSCN library redox annotation, primary screen; DTT-dependent redox cycling H2O2, phenol red/HRP absorbance; 100% = 100 µM peroxide control, 0% = buffer; activation, % at 10 µM; 200,000 tested, 0.03% active; AID 878;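 active = activation of at least 50% relative to the plate's high and low controls in the primary single-dose screen; inactive = activation below 50%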;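 also: compound incubated with DTT at 0.8 mM final as the reducing agent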
T cruzi inh – blocks replication of Trypanosoma cruzi; AID 1885; 300,000 tested, 1.4% active; T. cruzi beta-gal in NIH3T3, luminescence, 90 h; inhibition, % (no concentration beside the values);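 active = mean inhibition across valid replicates above about 55%, limit read from the data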;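 also: signal also drops with host cell toxicity which is not excluded here; 0% = plate median of DMSO wells and 100% = zero luminescence signal; higher percent means less beta-gal luminescence so fewer parasites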
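System: mouse NIH/3T3 fibroblasts infected with β-gal-expressing T. cruzi Tulahuen C4 / Input: NIH/3T3 cells, 5,000 per well / Buffer or medium: Low-serum DMEM with 2% FBS / Probe or stimulus: 5000 reporter trypomastigotes per well / Schedule: ≥90 h infection period, 3 h prior cell attachment / Measured by: GalScreen luminescence, 60 min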
L major viab – inhibitors of Leishmania major promastigote growth. Leishmania major promastigotes, resazurin fluorescence viability. inhibition, % at 10 µM. 200,000 tested, 9% active. AID 1063; in the data active = inhibition above about 50%;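 also: promastigotes grown with compound for 44 hours at 28 °C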
Lipid droplet – hepatic lipid droplet formation modulation; AML12 mouse hepatocytes, oleate lipid droplets, BODIPY imaging; inhibition, % at 6.5 µM; 240,000 tested, 0.4% active;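 active = lipid droplet intensity inhibited by at least 50%, with more than 500 cells counted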
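Assay system: AML12 mouse liver cells | Compound: 6.5 µM single-point dosing | Schedule: Overnight exposure | Technique: Fluorescence imaging, 20x objective, two fields per well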
MPTP inh – blocks calcium-induced mitochondrial swelling | isolated mouse mitochondria, Ca2+ swelling absorbance, 30 min | inhibition, % at 10 µM | 360,000 tested, 1.4% active;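 active = inhibition of 50% or more, scaled per plate between neutral and stimulator controls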;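 also: 0% = DMSO wells given calcium and 100% = 1 mM EGTA wells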
* = called active by the depositor; . = no result shown.

SMILES	Redox H2O2 prof	T cruzi inh	L major viab	Lipid droplet	MPTP inh
CN(C(=O)Cc1c(C(=O)O)n(C)c2ccccc12)c1ccc(F)cc1	-2	-19	-7	-5	3
COC(=O)c1[nH]c2ccc(C)cc2c1NC(=O)CN1CCCc2ccccc21	0	85*	4	-30	-1
CCOc1ccc(N2C(=O)C(c3ccccc3)=C(c3nc4ccccc4s3)C2NC(C)=O)cc1 (configuration not stated)	2	30	51*	14	6
O=C1N/C(=N\N=C\c2cccs2)SC1Cc1cccc(Cl)c1 (configuration not stated)	1	13	5	3	2
Cc1cc(C)c2sc(NNC(=O)c3ccc(S(=O)(=O)N4CCc5ccccc5C4)cc3)nc2c1	1	59*	99*	-54	7
Cc1ccc2sc(N(CCCN(C)C)C(=O)c3ccc(S(=O)(=O)N4CCOCC4)cc3)nc2c1C	.	66*	.	.	16
O=C(Nc1nc2ccc(S(=O)(=O)N3CCCC3)cc2s1)c1ccccn1	-2	64*	99*	-15	-2
Cc1ccc(S(=O)(=O)c2c(N)n(-c3ccccc3)c3nc4ccccc4nc23)cc1	0	26	32	-1	2
CCc1nc2ccc(C(=O)N(CC)CCN(C)C)cn2c1N(CC)CCOC	.	.	.	.	0
CC(=O)Nc1cc[n+](CC(=O)c2cccc([N+](=O)[O-])c2)cc1	.	-15	.	12	1
COc1ccc(C2C=C(Nc3ccccc3)C(=O)N2c2ccccc2)cc1OC (configuration not stated)	0	15	-3	2	-1
COc1ccc2oc(C(=O)OCC(=O)Nc3ccc(C)c(S(=O)(=O)N4CCOCC4)c3)c(C)c2c1	.	.	.	.	0
COc1cc(OC)c(OC)cc1CNCc1ccco1	.	-9	.	-17	-1
N#C/C(=C\c1ccc(-c2ccc(Br)cc2)o1)C(=O)NCCc1c[nH]c2ccccc12	1	8	5	-16	3
COc1cc(C(=O)OCC(=O)NC(=O)C2CCCCC2)ccc1OC(F)F	-2	-13	-4	20	0
O=C(c1ccco1)N1CCN(CC2CC3C=CC2C3)CC1 (configuration not stated)	2	.	93*	5	-1
c1cc2c(cc1CN1CCOCC1)OCO2	0	-9	0	4	-2
COc1ccc(C(=O)NNC(=O)CN2CCC(n3nnc4cc(F)ccc43)CC2)cc1	0	-14	50*	24	-1
Cc1ccc(S(=O)(=O)c2ccc(C)cc2)cc1	1	6	0	0	0
Fc1ccccc1N1CCN(C2CCN(Cc3c[nH]c4ccccc34)CC2)CC1	.	37	.	.	1
CCOC(=O)c1cc2c(ccn2C)n1CC(=O)N(Cc1ccccc1)c1ccc(F)cc1	0	36	98*	-2	-1
Cc1cc2nc(C3CCCN(C(=S)Nc4ccccc4C)C3)[nH]c2cc1C (configuration not stated)	1	8	5	.	2
Cc1cc(Br)ccc1NC(=O)CN(C)C(=O)CSCc1ccccc1	.	-1	.	.	0
O=C(Nc1oc2ccccc2c(=O)c1-c1ccccc1)c1ccco1	.	.	.	.	-1
COc1ccc(NS(=O)(=O)c2cc(NC(=O)c3ccc(C)o3)ccc2N2CCCCC2)cc1	0	21	99*	-46	-2
SMILES	Redox H2O2 prof	T cruzi inh	L major viab	Lipid droplet	MPTP inh
Cn1cc(/C=C2\SC(=O)N(c3ccccc3)C2=O)c2ccccc21	1	11	-5	-5	-7
CN(C)c1ccc2nc3ccc(=[N+](C)C)cc-3sc2c1	3	43	100*	16	48
COCCCNc1oc(-c2cccs2)nc1S(=O)(=O)c1ccc(C)cc1	-1	-2	5	-2	7
COc1ccc(S(=O)(=O)N(Cc2ccccc2)c2ccccc2C(=O)Nc2ccccc2C(=O)NCc2ccco2)cc1	1	24	66*	9	2
Cc1ccc(NC(=S)NCCCN2CCOCC2)cc1	0	24	78*	3	-1
Cc1ccc(NC(=S)N(CCN(C)C)Cc2cc3cc(C)cc(C)c3[nH]c2=O)cc1	0	-14	79*	-3	0
Cc1ccc2[nH]c(=O)c(CN(Cc3ccc4c(c3)OCO4)Cc3nnnn3C3CCCC3)cc2c1	-3	36	64*	-48	0
O=C(CSc1nncn1-c1ccccc1)NC1CCCc2ccccc21 (configuration not stated)	-1	7	-1	-2	-1
CC(=O)N1CCN(c2ccc(OC[C@H]3CO[C@](Cn4ccnc4)(c4ccc(Cl)cc4Cl)O3)cc2)CC1	0	51	89*	-17	-2
